# Measured values from different studies.
# Each line is one published result; the experiments were not run side by side.
# Cell line: Jurkat
# Effect on: cell growth or viability
Compound,technique,time,measurement,result
Cc1cc(=O)n(C)c2cc(N3C(=O)CC[C@H](NS(=O)(=O)CC(C)C)[C@H]3c3ccc(Cl)cc3)ccc12,,7 days,EC50,10.5 µM
C[C@H](O)C(=O)CCCCCCC(=O)Nc1cccc(-c2cn(-c3ccccc3)nn2)c1,thymidine uptake,,IC50,2.84 µM
N#CCCC1=CC2C=CC=CC1C2C1CCCCC1=O (centres unmarked),flow cytometry,,IC50,0.075 µM
CCCCCCCCCCCCNC(=O)NCCCC[C@H](NS(C)(=O)=O)C(=O)N[C@H](C)C(=O)N[C@@H](CCCNC(=N)N)C(N)=O,MTT,72 h,EC50,25.4 to 40.8 µM
O=C(/C=C/C=C/c1ccc2c(c1)OCO2)N1CCCCC1,MTT,48 h,IC50,> 50 µg/mL
O=C1CCCCC1C1C2C=CC=CC1C(CCN1C(=O)c3ccccc3C1=O)=C2 (centres unmarked),flow cytometry,,IC50,0.026 µM
CCCON(Cc1ccc(C(=O)NO)cc1)C(=O)Nc1ccc(N(C)C)cc1,ATP luminescence,72 h,IC50,5.22 µM
Cc1cc2c(cc1N1C(=O)c3cccc4c(CCCO)ccc(c34)C1=O)n(C)c(=O)n2C (racemic),resazurin,,GI50,3.9 µM
CCOC(=O)CCC1=CC2C=CC=CC1C2C1CCCCC1=O (centres unmarked),flow cytometry,,IC50,0.048 µM
CCCCCCCCCCCCNC(=S)NCCCC[C@H](NS(C)(=O)=O)C(=O)N[C@H](C)C(=O)N[C@@H](CCCNC(=N)N)C(=O)N1CCOCC1,MTT,72 h,EC50,35.5 to 64.4 µM
CCn1cc(-c2cccc(C(F)(F)F)c2)c2sc(C(=N)NC3CCS(=O)(=O)CC3)cc2c1=O,,7 days,EC50,3.64 µM
